Data reported in ChEMBL document CHEMBL5724801, “EUbOPEN Chemogenomics Library - Multiplex” (2024).
Where “and” joins values, the source holds several entries; their conditions need not be identical. Equal values may be shown once.

Test system: U2OS
Assay: Multiplex assay against U2OS
Type: toxicity, cell-based
Settings: human
Summary of the method: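 Imaging took place on a CQ1 microscope at 37°C and 5% CO2 once compound had been added to live cells stained at seeding with Hoechst33342, BioTracker Green Microtubule Cytoskeleton Dye, MitoTracker Red and Annexin V Alexa Fluor 680. CellPathfinder machine-learning gating classed cells as Hoechst high-intensity objects or normal cells, classed normal cells as having healthy, pyknosed or fragmented nuclei, and classed pyknosed cells as mitotic or apoptotic. Tubulin, mitochondrial-mass and membrane-permeability phenotypes are per cents of the healthy-nucleus cells.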

[1] = 12 h, 1 µM, compound concentration 1 uM
[2] = 12 h, 10 µM, compound concentration 10 uM
[3] = 24 h, 1 µM, compound concentration 1 uM
[4] = 24 h, 10 µM, compound concentration 10 uM
[5] = 48 h, 1 µM, compound concentration 1 uM
[6] = 48 h, 10 µM, compound concentration 10 uM

For C[C@H](C[C@H](N)C(=O)O)C(=O)O [2S,4R-4-METHYLGLUTAMATE], the “Population Apoptotic (%)” value [1] was 31.91% and 61.54%, the “Population Fragmented Nuclei (%)” value [1] was 3.36% and 4% and the “Population Healthy Nuclei (%)” value [1] was 85.37% and 85.6%. The “Population Hoechst High Intensity Objects (%)” value [1] was 0%, the “Population Membrane Permeable-Phenotype (%)” value [1] was 2.25% and 5.61% and the “Population Mitochondria Different-Phenotype (%)” value [1] was 0% and 3.74%. For the same compound, the “Population Mitotic Cells (%)” value [1] was 68.09% and 38.46%, the “Population Normal (%)” value [1] was 100% and the “Population Pyknosed Nuclei (%)” value [1] was 11.27% and 10.4%. For the same compound, the “Population Tubulin-Different-Phenotype (%)” value [1] was 0.28% and 0%, the “Population Apoptotic (%)” value [2] was 36.84% and 47.06% and the “Population Fragmented Nuclei (%)” value [2] was 0.57% and 3.31%. For the same compound, the “Population Healthy Nuclei (%)” value [2] was 88.51% and 85.43%, the “Population Hoechst High Intensity Objects (%)” value [2] was 0% and the “Population Membrane Permeable-Phenotype (%)” value [2] was 1.95% and 3.88%. For the same compound, the “Population Mitochondria Different-Phenotype (%)” value [2] was 0.32% and 6.98%, the “Population Mitotic Cells (%)” value [2] was 63.16% and 52.94% and the “Population Normal (%)” value [2] was 100%. For the same compound, the “Population Pyknosed Nuclei (%)” value [2] was 10.92% and 11.26%, the “Population Tubulin-Different-Phenotype (%)” value [2] was 3.25% and 0.78% and the “Total Cell Count” value [2] was 348 and 151. For the same compound, the “Population Apoptotic (%)” value [3] was 54.55% and 80%, the “Population Fragmented Nuclei (%)” value [3] was 3.12% and 6.67% and the “Population Healthy Nuclei (%)” value [3] was 86.79% and 84.24%. For the same compound, the “Population Hoechst High Intensity Objects (%)” value [3] was 0% and 0.6%, the “Population Membrane Permeable-Phenotype (%)” value [3] was 1.48% and 3.6% and the “Population Mitochondria Different-Phenotype (%)” value [3] was 0% and 5.04%. The “Population Mitotic Cells (%)” value [3] was 45.45% and 20%, the “Population Normal (%)” value [3] was 100% and 99.4% and the “Population Pyknosed Nuclei (%)” value [3] was 10.09% and 9.09%. For the same compound, the “Population Tubulin-Different-Phenotype (%)” value [3] was 0.42% and 0%, the “Population Apoptotic (%)” value [4] was 38.3% and 31.25% and the “Population Fragmented Nuclei (%)” value [4] was 0.43% and 1.99%. The “Population Healthy Nuclei (%)” value [4] was 89.42% and 90.05%, the “Population Hoechst High Intensity Objects (%)” value [4] was 0.22% and 0% and the “Population Membrane Permeable-Phenotype (%)” value [4] was 1.45% and 3.31%. For the same compound, the “Population Mitochondria Different-Phenotype (%)” value [4] was 0.48% and 3.87%, the “Population Mitotic Cells (%)” value [4] was 61.7% and 68.75% and the “Population Normal (%)” value [4] was 99.78% and 100%. The “Population Pyknosed Nuclei (%)” value [4] was 10.15% and 7.96%, the “Population Tubulin-Different-Phenotype (%)” value [4] was 1.45% and 0.55% and the “Total Cell Count” value [4] was 464 and 201. The “Population Apoptotic (%)” value [5] was 50% and 51.52%, the “Population Fragmented Nuclei (%)” value [5] was 3.72% and 3.91% and the “Population Healthy Nuclei (%)” value [5] was 89.03% and 84.34%. For the same compound, the “Population Hoechst High Intensity Objects (%)” value [5] was 0%, the “Population Membrane Permeable-Phenotype (%)” value [5] was 1.47% and 2.11% and the “Population Mitochondria Different-Phenotype (%)” value [5] was 0% and 2.95%. For the same compound, the “Population Mitotic Cells (%)” value [5] was 50% and 48.48%, the “Population Normal (%)” value [5] was 100% and the “Population Pyknosed Nuclei (%)” value [5] was 7.24% and 11.74%. The “Population Tubulin-Different-Phenotype (%)” value [5] was 1.02% and 1.27%, the “Population Apoptotic (%)” value [6] was 54.05% and 54.84% and the “Population Fragmented Nuclei (%)” value [6] was 2.19% and 2.47%. The “Population Healthy Nuclei (%)” value [6] was 89.7% and 89.01%, the “Population Hoechst High Intensity Objects (%)” value [6] was 0% and the “Population Membrane Permeable-Phenotype (%)” value [6] was 1.1% and 1.23%. The “Population Mitochondria Different-Phenotype (%)” value [6] was 0.12% and 1.23%, the “Population Mitotic Cells (%)” value [6] was 45.95% and 45.16% and the “Population Normal (%)” value [6] was 100%. The “Population Pyknosed Nuclei (%)” value [6] was 8.11% and 8.52%, the “Population Tubulin-Different-Phenotype (%)” value [6] was 1.47% and 0.31% and the “Total Cell Count” value [6] was 913 and 364.
With CN(C)CCCn1cc(C2=C(c3c[nH]c4ccccc34)C(=O)NC2=O)c2ccccc21 [GF-109203] the “Population Apoptotic (%)” value [1] was 29.27% and 38.1%, the “Population Healthy Nuclei (%)” value [1] was 87.6% and 71.08% and the “Population Hoechst High Intensity Objects (%)” value [1] was 0%. The “Population Membrane Permeable-Phenotype (%)” value [1] was 1.47% and 5.52%, the “Population Mitotic Cells (%)” value [1] was 70.73% and 61.9% and the “Population Normal (%)” value [1] was 100%. The “Population Pyknosed Nuclei (%)” value [1] was 10.59% and 10.29%, the “Population Tubulin-Different-Phenotype (%)” value [1] was 1.77% and 1.38% and the “Total Cell Count” value [1] was 387 and 204. For the same compound, the “Population Apoptotic (%)” value [2] was 35.21% and 37.14%, the “Population Fragmented Nuclei (%)” value [2] was 1.16% and 5.8% and the “Population Healthy Nuclei (%)” value [2] was 78.32% and 68.84%. For the same compound, the “Population Hoechst High Intensity Objects (%)” value [2] was 0%, the “Population Membrane Permeable-Phenotype (%)” value [2] was 49.08% and 62.11% and the “Population Mitotic Cells (%)” value [2] was 64.79% and 62.86%. The “Population Normal (%)” value [2] was 100%, the “Population Pyknosed Nuclei (%)” value [2] was 20.52% and 25.36% and the “Population Tubulin-Different-Phenotype (%)” value [2] was 70.11% and 53.68%. The “Total Cell Count” value [2] was 346 and 138, the “Population Apoptotic (%)” value [3] was 38.98% and 53.33% and the “Population Healthy Nuclei (%)” value [3] was 87.5% and 70.09%. The “Population Hoechst High Intensity Objects (%)” value [3] was 0.19% and 0%, the “Population Membrane Permeable-Phenotype (%)” value [3] was 1.34% and 5.49% and the “Population Mitochondria Different-Phenotype (%)” value [3] was 0% and 15.85%. The “Population Mitotic Cells (%)” value [3] was 61.02% and 46.67%, the “Population Normal (%)” value [3] was 99.81% and 100% and the “Population Pyknosed Nuclei (%)” value [3] was 11.52% and 12.82%. For the same compound, the “Population Tubulin-Different-Phenotype (%)” value [3] was 0.89% and 2.44%, the “Total Cell Count” value [3] was 513 and 234 and the “Population Apoptotic (%)” value [4] was 66.23% and 81.33%. For the same compound, the “Population Fragmented Nuclei (%)” value [4] was 2.13% and 6.99%, the “Population Healthy Nuclei (%)” value [4] was 51.98% and 40.56% and the “Population Hoechst High Intensity Objects (%)” value [4] was 0%. For the same compound, the “Population Membrane Permeable-Phenotype (%)” value [4] was 35.67% and 50%, the “Population Mitotic Cells (%)” value [4] was 33.77% and 18.67% and the “Population Normal (%)” value [4] was 100%. The “Population Pyknosed Nuclei (%)” value [4] was 45.9% and 52.45%, the “Population Tubulin-Different-Phenotype (%)” value [4] was 60.23% and 58.62% and the “Total Cell Count” value [4] was 329 and 143. The “Population Apoptotic (%)” value [5] was 41.25% and 46.51%, the “Population Healthy Nuclei (%)” value [5] was 88.82% and 68.86% and the “Population Hoechst High Intensity Objects (%)” value [5] was 0% and 0.34%. For the same compound, the “Population Membrane Permeable-Phenotype (%)” value [5] was 1.36% and 5.03%, the “Population Mitochondria Different-Phenotype (%)” value [5] was 0% and 16.08% and the “Population Mitotic Cells (%)” value [5] was 58.75% and 53.49%. For the same compound, the “Population Normal (%)” value [5] was 100% and 99.66%, the “Population Pyknosed Nuclei (%)” value [5] was 8.77% and 14.88% and the “Population Tubulin-Different-Phenotype (%)” value [5] was 0.99% and 3.02%. For the same compound, the “Population Apoptotic (%)” value [6] was 86.32% and 90.65%, the “Population Fragmented Nuclei (%)” value [6] was 6.15% and 9.46% and the “Population Healthy Nuclei (%)” value [6] was 28.62% and 18.24%. The “Population Hoechst High Intensity Objects (%)” value [6] was 0.31% and 0%, the “Population Mitochondria Different-Phenotype (%)” value [6] was 24.73% and 55.56% and the “Population Mitotic Cells (%)” value [6] was 13.68% and 9.35%. For the same compound, the “Population Normal (%)” value [6] was 99.69% and 100%, the “Population Pyknosed Nuclei (%)” value [6] was 65.23% and 72.3% and the “Population Tubulin-Different-Phenotype (%)” value [6] was 63.44% and 37.04%. For the same compound, the “Total Cell Count” value [6] was 326 and 148.
